Experimental data reported in paper PMC11131057 (Blood Advances, 2024).
Like-named read-outs stand apart in the source and are kept apart here.

Tests used:
[1] = Pharmacokinetic analysis of plasma FF-10101 concentration in trial participants; assay type: in vivo, human
[2] = system: relapsed and/or refractory AML; assay: Phase 1 dose escalation: response in patients with R/R AML; assay type: in vivo, human
FLT3 = molecular target: T1, FLT3 (Homo sapiens, UniProt P36888); assay: Plasma inhibitory activity; assay type: cell-based
T1 sequence (P36888 27-993): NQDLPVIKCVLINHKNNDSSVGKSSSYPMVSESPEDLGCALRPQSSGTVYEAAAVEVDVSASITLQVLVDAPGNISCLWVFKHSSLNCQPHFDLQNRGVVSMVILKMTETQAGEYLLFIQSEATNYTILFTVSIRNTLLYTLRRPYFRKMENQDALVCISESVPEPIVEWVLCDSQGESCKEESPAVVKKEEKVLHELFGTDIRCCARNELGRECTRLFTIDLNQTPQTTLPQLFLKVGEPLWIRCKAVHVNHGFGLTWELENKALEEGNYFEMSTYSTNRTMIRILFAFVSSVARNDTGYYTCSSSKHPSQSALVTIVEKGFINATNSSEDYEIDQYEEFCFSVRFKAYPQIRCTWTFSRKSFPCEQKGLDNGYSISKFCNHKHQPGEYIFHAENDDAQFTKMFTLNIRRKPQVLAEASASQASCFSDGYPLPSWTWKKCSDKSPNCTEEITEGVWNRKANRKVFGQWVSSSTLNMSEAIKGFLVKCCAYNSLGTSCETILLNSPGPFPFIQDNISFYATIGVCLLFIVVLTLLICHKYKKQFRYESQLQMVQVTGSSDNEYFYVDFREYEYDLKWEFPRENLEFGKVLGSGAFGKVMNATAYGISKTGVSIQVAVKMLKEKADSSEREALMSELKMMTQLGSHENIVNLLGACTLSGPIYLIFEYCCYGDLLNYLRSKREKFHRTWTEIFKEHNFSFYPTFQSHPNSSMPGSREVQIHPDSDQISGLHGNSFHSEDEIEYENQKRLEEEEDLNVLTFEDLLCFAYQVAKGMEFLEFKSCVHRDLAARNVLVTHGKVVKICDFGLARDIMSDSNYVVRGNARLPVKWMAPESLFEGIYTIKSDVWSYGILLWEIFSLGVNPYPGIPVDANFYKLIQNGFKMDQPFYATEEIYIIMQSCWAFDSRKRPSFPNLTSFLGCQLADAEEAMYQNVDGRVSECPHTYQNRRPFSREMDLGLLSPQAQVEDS
In short: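 Ex vivo surrogate for in vivo FLT3 inhibition. Participant plasma was prepared from lithium-heparin whole blood collected at cycle 1 time points, including pre-dose troughs on days 8 and 15. It was tested on FLT3-ITD Molm14 cells, and P-FLT3 was expressed as a percentage of baseline. Drug concentration in the same samples was measured by mass spectrometry and paired with PIA values across QD and BID cohorts.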

[3] = assay type: in vivo, human; settings: for Aspartate aminotransferase elevation, related TEAE / Creatine kinase increase, related TEAE / Diarrhea, related TEAE / Nausea, related TEAE: 54 participants
AML = settings: cited from earlier work
FLT3-TKD mutations = settings: cited from earlier work
[4] = 40 response-evaluable participants
[5] = participants with history of FLT3-mutated AML at FLT3-inhibitory doses (150 mg QD, 225 mg QD, 50 mg BID, 75 mg BID)

## CCCNc1nc(Nc2ccc(C#N)cc2)ncc1C#CCCCNC(=O)[C@H](C)N(C)C(=O)/C=C/CN(C)C [FF-10101]
[1]; after oral dosing
  effect of food on absorption: unaffected by food
[1]; human, plasma, po
  half-life: ~10 h
[2]; [4]
  number of CR: 1
  number of CRh: 1
  number of CRp: 2
  number of PR: 1
  overall response rate (CR + CRh + CRp + PR): 12.5%
[2]; [5]
  number of CR: 1
  number of CRp: 2
  number of PR: 1
FLT3; PIA, escalating doses
  dose levels at which inhibition of P-FLT3 was most effective: 150 mg daily, 225 mg daily, 50 mg BID, and 75 mg BID
FLT3; cycle 1 plasma samples
  plasma concentration of FF-10101 associated with more complete inhibition (PIA): > 100 ng/mL
FLT3; maximal trough suppression eg <5% of baseline
  FF-10101 concentration achieving maximal trough suppression of P-FLT3 activity: > 200 ng/mL
[3]; 50 mg BID cohort, grade 3 maculopapular rash
  participants with DLT: 1 of 7
[3]; 100 mg BID cohort, 5 participants
  participants with DLTs: 2 participants
[3]; 53 of 54 participants, all cohorts
  participants reporting at least 1 treatment emergent AE (TEAE): 98.1%
[3]; <100 mg/dose
  participants reporting diarrhea: 21.2%
[3]; All grades
  Aspartate aminotransferase elevation, related TEAE: 14 (25.9) participants (%)
  Creatine kinase increase, related TEAE: 16 (29.6) participants (%)
  Diarrhea, related TEAE: 15 (27.8) participants (%)
  Nausea, related TEAE: 19 (35.2) participants (%)
[3]; Grade 1-2
  Aspartate aminotransferase elevation, related TEAE: 10 (18.5) participants (%)
  Creatine kinase increase, related TEAE: 11 (20.4) participants (%)
  Diarrhea, related TEAE: 13 (24.1) participants (%)
  Nausea, related TEAE: 19 (35.2) participants (%)
[3]; Grade ≥3
  Aspartate aminotransferase elevation, related TEAE: 4 (7.4) participants (%)
  Creatine kinase increase, related TEAE: 5 (9.3) participants (%)
  Diarrhea, related TEAE: 2 (3.7) participants (%)
  Nausea, related TEAE: 0 (0) participants (%)
[3]; all cohorts
  participants with grade 3 diarrhea: 4 participants
[3]; oral
  recommended phase 2 dose (RP2D): 75 mg BID
[3]; oral, 28-day cycles
  maximum tolerated dose (MTD): 75 mg BID
[3]; ≥100 mg/dose (100 mg QD, 150 mg QD, 225 mg QD, 100 mg BID)
  participants reporting grade 1-3 diarrhea: 76.2%

## CO[C@@H]1[C@H](N(C)C(=O)c2ccccc2)C[C@H]2O[C@]1(C)n1c3ccccc3c3c4c(c5c6ccccc6n2c5c31)C(=O)NC4 [Midostaurin]
AML
  single-agent activity: no single-agent activity

## CNC(=O)c1cc(Oc2ccc(NC(=O)Nc3ccc(Cl)c(C(F)(F)F)c3)cc2)ccn1 [Sorafenib]
FLT3-TKD mutations
  activity against FLT3-TKD mutations: inactive
